The test system of this assay is human washed platelets, PMA-induced P-selectin, flow cytometry. As to the kind of experiment: inhibitors of PMA-stimulated platelet P-selectin exposure, selectivity assay for platelet activation inhibitor project, cell-based, fluorescence, flow cytometry, platelets (AID 2509). The following applies: at 30 µM; stronger effect = higher value. In short, it runs like this:
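Test system: platelets, PMA-induced surface P-selectin expression. Probe or stimulus: PMA at 5 nM, platelet activating stimulus. Timing: compound 20 min before PMA, 15 min stimulation, 20 min staining. Technique: flow cytometry with PE-conjugated anti-P-selectin antibody.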
In general terms: Flow cytometry measures light scatter and fluorescence of single cells or particles in a stream.

The structures appear in SMILES notation. Activity calls are given as the source filed them.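 Rule for the calls: active = compounds cutting phorbol ester driven platelet P-selectin display by over 50% in every run; inconclusive = over 50% in some runs but not others; inactive = 50% or less in every run.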

Regarding `C/C(=N/NC(=O)C1CCCC1)c1ccc(NC(=O)C(F)(F)F)cc1`, the inhibition (in general, the change of the read-out against control, counted positive when it falls) is 9.5% (inactive).

On to `Cc1ccc(-n2c(N)c(C#N)c(-c3ccccc3)c(C#N)c2=O)cc1`, for which the inhibition was 5.5% (inactive).
